The nature of data set [1]: Selectivity ratio of CC50 for human CCC-HPF1 cells to IC50 for HUVEC. Type of data set: ADME, cell-based. The settings on record: CCC-HPF1 cells versus HUVEC, read-out: Ratio CC50/IC50.
The subject of another data set is MCF7. The data set is described as follows: Antiproliferative activity against human MCF7 cells after 96 hrs by MTT assay. To be noted: MCF7, 96 h.
A further data set deals with HUVEC. Put plainly: Antiangiogenic activity in HUVEC after 96 hrs by MTT assay. To be noted: Homo sapiens. It counts as functional, cell-based. The procedure, abridged: (§1)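 MTT viability. Seeding was 1000 cells/well for HUVEC, 1500 for MCF-7 and CCC-HPF-1, and 2000 for A549. After 20 h attachment, compound or carrier was added from 2% DMSO/PBS stocks (final DMSO 0.1%), in triplicate per concentration.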
On the technique in general: Tetrazolium dyes change colour on reduction, which living cells bring about.

In the next data set the test system is A549. The data set is described as follows: Antiproliferative activity against human A549 cells after 96 hrs by MTT assay. It counts as functional, cell-based. To be noted: A549, 96 h. The procedure, abridged: as §1
The nature of data set [2]: Antiproliferative activity against human CCC-HPF1 cells after 96 hrs by MTT assay. It counts as cell-based. The essentials:
as §1

A word on the IC50: it is the point on the concentration scale where inhibition reaches its midpoint. Low readings indicate greater potency, high ones weaker potency. As a reminder, the CC50 is the concentration at which the toxic effect on the cells reaches its halfway point.

Consider `CN(C)c1ccc(/C=C2\Oc3ccc(O)cc3C2=O)cc1`, for which the selectivity ratio in data set [1] is 20. The IC50 worked out at 10.1 µM in the data set with MCF7, 1.35 µM with HUVEC and 18.7 µM with A549. The compound also showed a CC50 at 96 h in data set [2] of 25.1 µM.

For `CO[C@@H]1[C@H](OC(=O)/C=C/C=C/C=C/C=C/C(=O)O)CC[C@]2(CO2)[C@H]1[C@@]1(C)O[C@@H]1CC=C(C)C` [FUMAGILLIN], the IC50 with MCF7 is no less than 50 µM; with HUVEC, 0.0089 µM; with A549, no less than 50 µM.
